Source: ChEMBL document CHEMBL1671775, “Synthesis, anticancer activity, and iron affinity of the Actinoplanes metabolite 7,8-dihydroxy-1-methylnaphtho[2,3-c]furan-4,9-dione” (Bioorg Med Chem, 2011)

System: HT-29
Assay: Cytotoxicity against human HT-29 cells after 72 hrs by MTT assay
Assay type: functional, cell-based
Settings: HT-29, 72 h

SMILES	IC50 [µM]
CC1=CC(=O)C(C(C)C)=CC1=O [THYMOQUINONE]	47
Cc1occ2c1C(=O)c1c(ccc(O)c1O)C2=O	70
COc1ccc2c(c1O)C(=O)c1c(coc1C)C2=O	31

System: not listed separately
Assay: Cytotoxicity against human KB-V1/Vbl cells after 72 hrs by MTT assay
Assay type: functional, cell-based
Settings: not given
Summary of the method: (§1)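 Cells were seeded at 5 × 10^4/mL and cultured 24 h, then exposed to compound for 72 h. KB-V1/Vbl cells were grown in DMEM with 10% FCS and MCF-7/Top cells in EMEM with 5% FCS, pyruvate and NaHCO3. MTT was added to a final 0.1% for 2 h. Medium was discarded, and formazan was dissolved in DMSO/SDS/acetic acid. A570 was read against A630 background. IC50 was taken from concentration–response curves versus untreated controls; four independent experiments.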

SMILES	IC50 [µM]
CC1=CC(=O)C(C(C)C)=CC1=O [THYMOQUINONE]	32
Cc1occ2c1C(=O)c1c(ccc(O)c1O)C2=O	86
COc1ccc2c(c1O)C(=O)c1c(coc1C)C2=O	51

System: HFF
Assay: Cytotoxicity against human HFF after 72 hrs by MTT assay
Assay type: functional, cell-based
Settings: not given
Summary of the method: (§2)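 518A2 cells and foreskin fibroblasts were grown in DMEM with 10% FCS, seeded at 5 × 10^4/mL and cultured 24 h. Cells were then exposed to compound for 72 h. MTT was added to a final 0.05% for 2 h. Medium was discarded, and formazan was dissolved in DMSO/10% SDS/0.6% acetic acid. A570 was read against A630 background. IC50 was taken from concentration–response curves versus untreated controls; four independent experiments.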

SMILES	IC50 [µM]
CC1=CC(=O)C(C(C)C)=CC1=O [THYMOQUINONE]	33
Cc1occ2c1C(=O)c1c(ccc(O)c1O)C2=O	69
COc1ccc2c(c1O)C(=O)c1c(coc1C)C2=O	31

System: not listed separately
Assay: Cytotoxicity against human MCF7/Topo cells after 72 hrs by MTT assay
Assay type: functional, cell-based
Settings: not given
Summary of the method: as §1

SMILES	IC50 [µM]
CC1=CC(=O)C(C(C)C)=CC1=O [THYMOQUINONE]	27
Cc1occ2c1C(=O)c1c(ccc(O)c1O)C2=O	> 100
COc1ccc2c(c1O)C(=O)c1c(coc1C)C2=O	16

System: not listed separately
Assay: Cytotoxicity against human 518A2 cells after 72 hrs by MTT assay
Assay type: functional, cell-based
Settings: 518A2, 72 h
Summary of the method: as §2

SMILES	IC50 [µM]
CC1=CC(=O)C(C(C)C)=CC1=O [THYMOQUINONE]	28
Cc1occ2c1C(=O)c1c(ccc(O)c1O)C2=O	84
COc1ccc2c(c1O)C(=O)c1c(coc1C)C2=O	> 100

System: HL-60
Assay: Cytotoxicity against human HL60 cells after 72 hrs by MTT assay
Assay type: functional, cell-based
Settings: HL-60, 72 h
Summary of the method: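 HL-60 cells were grown in RPMI 1640 with 10% FCS at 37 °C and 5% CO2, seeded at 5 × 10^5/mL and cultured 24 h. Cells were then exposed to compound for 72 h. MTT was added to a final 0.05% for 2 h, and formazan was dissolved in DMSO with 10% SDS and 0.6% acetic acid. A570 was read against A630 background. IC50 was taken from concentration–response curves relative to untreated controls; quadruplicate, four independent experiments.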

SMILES	IC50 [µM]
CC1=CC(=O)C(C(C)C)=CC1=O [THYMOQUINONE]	28
Cc1occ2c1C(=O)c1c(ccc(O)c1O)C2=O	89
COc1ccc2c(c1O)C(=O)c1c(coc1C)C2=O	18
